Source: ChEMBL document CHEMBL1152522, “RCAI-37, 56, 59, 60, 92, 101, and 102, cyclitol and carbasugar analogs of KRN7000: their synthesis and bioactivity for mouse lymphocytes to produce Th1-biased cytokines” (2009)
Activity calls are given as the source filed them. The rule behind the calls is not given here.

Assays:
Mus musculus [1] = experiment: Immunostimulatory activity in C57BL/6 mouse assessed as increase in serum IFN-gamma production at 10 ug/mL, iv after 10 to 60 hrs post-injection by ELISA; format: functional, organism-based
Summary of the method: (§1)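 C57BL/6 mice, 8–16 wk old, kept specific pathogen-free. Glycolipid stock (1.0 mg/mL in DMSO) diluted to 10 µg/mL in Dulbecco's PBS just before dosing; 200 µL given iv. Retro-orbital heparinized blood taken at 3, 6, 12, 24, 36, 48 and 60 h for plasma. IFN-γ measured by ELISA; IL-4 and IL-12p70 by cytometric bead array. Mean ± SD of 3 mice; experiment repeated three times.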

Mus musculus [2] = experiment: Immunostimulatory activity in C57BL/6 mouse assessed as increase in serum IL4 production at 10 ug/mL, iv after 3 to 24 hrs post-injection by cytometric bead array method; format: functional, organism-based; summary of the method: as §1
Mus musculus [3] = experiment: Immunostimulatory activity in C57BL/6 mouse assessed as mild increase in serum IFN-gamma production at 10 ug/mL, iv after 10 to 60 hrs post-injection by ELISA; format: functional, organism-based; summary of the method: as §1
PBMC = experiment: Immunostimulatory activity in human PBMC assessed as increase in IFN-gamma production by ELISA; format: functional, cell-based
Mus musculus [4] = experiment: Immunostimulatory activity in C57BL/6 mouse assessed as increase in serum IL-12p70 production at 10 ug/mL, iv after 3 to 24 hrs post-injection by cytometric bead array method; format: functional, organism-based; summary of the method: as §1
Mus musculus [5] = experiment: Immunostimulatory activity in C57BL/6 mouse assessed as increase in serum IFN-gamma production at 10 ug/mL, iv after 36 hrs post-injection by ELISA; format: functional, organism-based; summary of the method: as §1
Mus musculus [6] = experiment: Ratio of KRN700 to compound activity for increase in serum IL4 production in C57BL/6 mouse at 10 ug/mL, iv after 3 to 24 hrs post-injection by cytometric bead array method; format: functional
Mus musculus [7] = experiment: Immunostimulatory activity in C57BL/6 mouse assessed as increase in serum IL-12p70 production at 10 ug/mL, iv after 6 hrs post-injection by cytometric bead array method; format: functional, organism-based; summary of the method: as §1
Mus musculus [8] = experiment: Immunostimulatory activity in C57BL/6 mouse assessed as increase in serum IL-12p70 production at 10 ug/mL, iv after 3 hrs post-injection by cytometric bead array method; format: functional, organism-based; summary of the method: as §1
Mus musculus [9] = experiment: Immunostimulatory activity in C57BL/6 mouse assessed as increase in serum IFN-gamma production at 10 ug/mL, iv after 24 hrs post-injection by ELISA; format: functional, organism-based; summary of the method: as §1

## CCCCCCCCCCCCCCCCCCCCCCCCCC(=O)N[C@@H](CO[C@H]1C[C@H](OC)[C@H](O)[C@H](O)[C@H]1O)[C@H](O)[C@H](O)CCCCCCCCCCCCCC
Mus musculus [1]
  Activity: Active
Mus musculus [2]
  Activity: Active

## CCCCCCCCCCCCCCCCCCCCCCCCCC(=O)N[C@@H](CO[C@H]1C[C@H](COC)[C@H](O)[C@H](O)[C@H]1O)[C@H](O)[C@H](O)CCCCCCCCCCCCCC
Mus musculus [3]
  Activity: Active

## CCCCCCCCCCCCCCCCCCCCCCCCCC(=O)N[C@@H](CO[C@H]1C[C@H](O)[C@H](O)[C@H](O)[C@H]1O)[C@H](O)[C@H](O)CCCCCCCCCCCCCC
Mus musculus [1]
  Activity: Active
PBMC
  Activity: Active
Mus musculus [2]
  Activity: Active

## C[C@H]1O[C@H](O)[C@H](O)[C@@H](O)[C@H]1O
Mus musculus [1]
  Activity: Active

## CCCCCCCCCCCCCCCCCCCCCCCCCC(=O)N[C@@H](CO[C@@H]1[C@H](O)[C@@H](O)[C@@H](O)[C@@H](O)[C@@H]1O)[C@H](O)[C@H](O)CCCCCCCCCCCCCC
Mus musculus [4]
  Activity: inactive
Mus musculus [1]
  Activity: inactive
Mus musculus [2]
  Activity: inactive

## CCCCCCCCCCCCCCCCCCCCCCCCCC(=O)N[C@@H](CO[C@@H]1[C@H](O)[C@@H](O)[C@H](O)[C@@H](O)[C@@H]1O)[C@H](O)[C@H](O)CCCCCCCCCCCCCC
Mus musculus [4]
  Activity: inactive
Mus musculus [1]
  Activity: inactive
Mus musculus [2]
  Activity: inactive

## CCCCCCCCCCCCCCCCCCCCCCCCCC(=O)N[C@@H](CO[C@H]1C[C@H](C)[C@H](O)[C@H](O)[C@H]1O)[C@H](O)[C@H](O)CCCCCCCCCCCCCC
Mus musculus [3]
  Activity: Active

## CCCCCCCCCCCCCCCCCCCCCCCCCC(=O)N[C@@H](CO[C@H]1C[C@H](CO)[C@H](O)[C@H](O)[C@H]1O)[C@H](O)[C@H](O)CCCCCCCCCCCCCC
Mus musculus [5]
  Activity: Active
Mus musculus [6]
  Ratio: 0.5
PBMC
  Activity: Active
Mus musculus [7]
  Activity: Active
Mus musculus [8]
  Activity: Active
Mus musculus [9]
  Activity: Active
